Bioassay records as filed in PubChem.
Compounds with a hit are over-represented: about 2.9% of the library has one in this group of screens.
SF1 activator: activators of human SF-1, primary screen, cell-based, CHO-K1, Gal4-SF-1 LBD, luciferase luminescence; actives 1.9% (n = 65,000); CHO-K1 Gal4-SF-1 LBD luciferase reporter; % increase over DMSO SF-1-specific signal; activation, % at 10 µM; AID 522, 2006; Steroidogenic factor 1 (Homo sapiens), Q13285;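 active = activation above the mean activation of all tested compounds plus 3 SD, cut at about 50% in these data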
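material = CHO-K1 cells with Gal4–hSF-1 LBD chimera plus Gal4-driven luciferase | compound = 10 µM single point, 1% DMSO | incubation = 20 h compound exposure at 37 °C after 1 h cell settling | measured by = SteadyLite luciferase luminescence | evaluation = percent activation relative to DMSO median and mock-transfected background | control set = DMSO negative control and −SF1 background wells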
ROCK2 inh: inhibitors of human ROCK2 kinase, primary screen, biochemical, high-throughput, luminescence; actives 0.35% (n = 60,000); AID 604, 2007; inhibition, % at 6 µM; purified ROCK2, Kinase-Glo ATP depletion luminescence;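 active = inhibition above the screen-wide mean inhibition plus 3 SD, cut at about 18% in these data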;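 also: plate controls were DMSO wells for no effect and Y-27632 control wells after no-enzyme background subtraction for full effect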
mHtt clearance: clearance of mutant huntingtin inclusions, primary screen, imaging, HeLa Exon1htt(103Q)mCFP, confocal imaging; actives 0.42% (n = 47,000); inhibition, % at 1.5 µM; AID 853, 2007; aggregate imaging; zero = plate's median compound well;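 active = inhibition of aggregate fluorescence above about 70%, also judged a hit by eye on the cell image, limit read from the data, passing the limit was not always enough; inconclusive = no rule stated for this call; inactive = not judged a hit on image review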;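 also: cells exposed to compound for three days before fixation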
PKA inh: inhibitors of human PKA kinase activity, primary screen, biochemical, ATP-depletion luminescence, Kemptide substrate | PKA Kemptide phosphorylation, Kinase-Glo ATP luminescence | AID 524, 2006 | actives 0.1% (n = 65,000) | cAMP-dependent protein kinase catalytic subunit alpha (Homo sapiens), P17612 | inhibition, % at 6 µM;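 active = inhibition above the screen-wide mean inhibition plus 3 SD, cut at about 21% in these data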
RORA act: activators of orphan receptor RORA, primary screen, cell-based, luminescence | CHO-K1 Gal4-RORA LBD luciferase reporter; percent increase over mock-subtracted basal signal | Nuclear receptor ROR-alpha (Homo sapiens), P35398 | actives 1.5% (n = 65,000) | AID 560, 2006 | activation, % at 10 µM;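 active = activation above the mean of all tested compounds plus 3 SD, cut at about 49% in these data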;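 also: 0% = DMSO-treated RORA cells and 100% = added signal equal to DMSO minus mock-transfected cells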
Target sequence (P35398 whole entry, looked up, the tested form may be a part): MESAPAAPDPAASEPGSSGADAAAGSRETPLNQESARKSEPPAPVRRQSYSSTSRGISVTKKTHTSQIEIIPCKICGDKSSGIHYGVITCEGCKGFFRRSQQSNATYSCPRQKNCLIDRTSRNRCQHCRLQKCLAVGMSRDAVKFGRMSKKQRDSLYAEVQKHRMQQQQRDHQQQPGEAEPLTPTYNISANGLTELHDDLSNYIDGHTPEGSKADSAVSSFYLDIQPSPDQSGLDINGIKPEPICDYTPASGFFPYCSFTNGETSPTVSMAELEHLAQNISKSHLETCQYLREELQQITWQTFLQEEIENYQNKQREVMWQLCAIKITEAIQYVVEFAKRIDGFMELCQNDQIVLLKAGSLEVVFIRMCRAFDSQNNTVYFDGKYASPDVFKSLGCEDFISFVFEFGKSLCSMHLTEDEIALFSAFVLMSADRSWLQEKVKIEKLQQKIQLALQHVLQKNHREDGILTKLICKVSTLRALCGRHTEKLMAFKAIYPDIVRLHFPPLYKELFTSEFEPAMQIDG
JNK3 blocker: JNK3 kinase activity inhibitors, primary screen, biochemical, human, purified enzyme. Mitogen-activated protein kinase 10 (Homo sapiens), P53779. HTS. inhibition, % at 8 µM. actives 0.61% (n = 60,000); in the data active = inhibition above about 17%;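 also: 0% = DMSO and 100% = reference inhibitor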
Active calls of the source: *; ? = inconclusive; . = no result shown.

SMILES | SF1 activator | ROCK2 inh | mHtt clearance | PKA inh | RORA act | JNK3 blocker
CC1=CC(=C2C(=O)c3ccccc3C2=O)C=C(C)N1C | 29 | 0 | . | -1 | 47 | 21*
O=C(NCCN1C(=O)C2C3C=CC(C3)C2C1=O)Nc1ccccc1 (stereo unspecified) | -3 | 4 | . | 2 | 16 | 1
CCCCC(=O)Nc1ccc(C(=O)Nc2ccc3c(c2)OCO3)cc1 | 51* | 4 | 3 | 5 | 60* | 1
COCC(=O)Nc1nnc(C2CCCCC2)s1 | 34 | -1 | 57 | 8 | 52* | -6
CN1/C(=C\C(=O)c2cccs2)Sc2ccccc21 | 34 | -7 | . | -1 | 28 | -7
CC(C)(C)c1ccc(-c2nc(-c3ccncc3)no2)cc1 | 11 | 3 | 11 | 5 | 31 | -2
NC(=O)CN1CCN(c2ccccc2F)CC1 | 24 | 0 | . | 7 | -12 | -7
CC1(C)Cc2c(sc3nc(-c4cc5ccccc5o4)n(N)c(=O)c23)CO1 | 35 | 4 | -41 | -4 | 59* | -4
Cc1c(C(=O)COC(C)(C)C)[nH]c2ccccc12 | 27 | 6 | 20 | 14 | 18 | 1
COc1cccc(-c2noc(-c3cccs3)n2)c1 | -8 | -4 | -33 | -2 | 66* | -1
Cc1nc2c(C(=O)N3CCCCC3)cnn2c(C)c1Cc1ccccc1F | 42 | . | -26 | 12 | 76* | .
Cc1cc(C(=O)CSc2n[nH]c(N)n2)c(C)n1-c1cccc(F)c1 | 18 | -10 | . | -7 | 1 | -8
O=C(Cn1cnc2ccccc2c1=O)NCc1ccc2c(c1)OCO2 | . | . | -18 | . | . | .
O=C(NC1=NCCS1)c1cccs1 | 12 | 7 | . | 9 | 11 | 1
O=C(Nc1nc2c(s1)CCCC2)c1cc2n(n1)C(C(F)(F)F)CC(C1CC1)N2 (stereo unspecified) | 56* | 6 | . | 8 | 118* | -2
COc1ccc(S(=O)(=O)N2CCCC(C(=O)NCc3ccncc3)C2)cc1 (stereo unspecified) | -7 | 7 | 47 | 2 | -8 | 4
O=C(NCc1ccco1)c1ccc(=O)[nH]n1 | -11 | 0 | 72* | -6 | -11 | 3
O=C(CSc1cn(CCNC(=O)c2cccs2)c2ccccc12)NCc1ccccc1 | . | . | -24 | . | . | .
C/C(N)=C(/C#N)C(=O)CSc1nc2cc(Cl)ccc2s1 | -8 | 12 | . | 12 | -18 | 5
O=C(Cn1c(C2CC2)nc2ccccc2c1=O)Nc1ccc(Br)cc1 | -1 | -1 | 31 | -5 | 5 | -7
Cc1ccc(C(=O)n2cnnc2N)cc1 | . | . | 0 | . | . | .
CCCCNC(=O)Nc1nnc(-c2ccc(Cl)cc2)o1 | . | . | 33 | . | . | .
Cc1ccc(CCNC(=O)C2CCCN(S(=O)(=O)c3cnc[nH]3)C2)cc1 (stereo unspecified) | 6 | 6 | 70* | 2 | -4 | 1
O=C(Cn1c(=O)sc2ccccc21)Nc1ccccc1C(=O)O | -17 | . | . | -5 | -21 | .
Cc1nc(SCC(=O)Nc2c(C)n(C)n(-c3ccccc3)c2=O)[nH]c(=O)c1C | . | . | 26 | . | . | .
SMILES | SF1 activator | ROCK2 inh | mHtt clearance | PKA inh | RORA act | JNK3 blocker
Cc1ccc2[nH]c3c(c2c1)CCc1cn[nH]c1-3 | 21 | 8 | 48 | 0 | 2 | 43*
O=c1c2ccccc2nnn1CSc1ccc2c(c1)OCCO2 | 77* | 3 | . | 6 | 38 | 4
CN(c1ccc(C(=O)NC2CC2)cc1)S(=O)(=O)c1ccccc1 | -4 | 9 | 49 | 8 | 0 | 0
Cc1ccc(NC2=CC(=O)CC(c3ccco3)C2)c(N)c1 (stereo unspecified) | 58* | 2 | 14 | 8 | 50* | -9
C/C(NC1CCCCC1)=C(/C#N)C(=O)NCCN1CCOCC1 | 3 | 6 | 45 | 6 | 2 | -1
O=C(Cn1cnc2ccccc2c1=O)c1ccc2c(c1)OCCO2 | 75* | 7 | 22 | 6 | 39 | 6
CC1(C)Cc2c(sc3nc4n(c(=O)c23)CCC4)CO1 | -4 | 0 | . | 3 | 2 | 4
Cc1ccccc1-n1nc(C)c2cc(C(=O)NCc3cccnc3)sc21 | 2 | 0 | 17 | 3 | 2 | 57*
C=C(C)CSc1nncn1/N=C/c1ccc(OC)cc1 | 55* | 5 | 10 | 8 | 49* | -7
Cc1ccccc1OCCCn1c(=O)sc2ccccc21 | . | . | -26 | . | . | .
CC1=C(C(=O)OCc2ccccc2)C(c2ccc(N3CCOCC3)cc2)NC(=O)N1 (stereo unspecified) | -11 | 2 | 8 | -4 | -9 | -3
Cc1cc(C(=O)CSc2nnnn2C)c(C)n1-c1cccc(F)c1 | 53* | -4 | -17 | 5 | 16 | -3
O=C1NC2=C(C(=O)c3ccccc32)C(c2ccccc2)N1 (stereo unspecified) | -4 | 9 | . | 14 | 3 | 27*
Cc1ccc(Oc2ccc(NC(=O)c3ccco3)cc2)cc1 | 73* | 0 | . | 5 | 46 | 6
COc1cc(OC)cc(-c2ncc3ccccn23)c1 | . | . | -57 | . | . | .
N#CCSc1nc2scc(-c3cccs3)c2c(=O)n1CCc1ccccc1 | -24 | 2 | . | 14 | 5 | 5
CC(=O)C(C)Oc1ccc2c3c(c(=O)oc2c1)CCCCC3 (stereo unspecified) | 54* | 1 | -3 | 3 | 20 | 6
O=C(Nc1ccc(Oc2ncccn2)cc1)c1ccco1 | 10 | -2 | -17 | -1 | 13 | -3
COc1ccc(Cn2c(C3CC3)nc3ccc(NC(=O)c4ccco4)cc3c2=O)cc1 | 59* | -2 | 15 | -1 | 44 | 0
Clc1ccc(-c2cn3c(n2)CCC3)cc1 | 72* | -3 | 8 | 1 | 22 | 5
COc1cc(/C(C#N)=C/c2ccccc2)c([N+](=O)[O-])cc1OC | . | . | -16 | . | . | .
C=C(C)C(=O)OC1(C(F)(F)F)Oc2cc(C)ccc2NC1=O (stereo unspecified) | . | . | 12 | . | . | .
COCCn1c(SCC(=O)Nc2cccc(C(=O)OC)c2)nc2ccccc2c1=O | 10 | -1 | 16 | 8 | 14 | 1
CN1CC2=Cc3ccccc3OC23Oc2ccccc2C=C3C1 | -16 | 2 | -11 | 7 | 4 | 8
N/C(=N\O)c1ccc(NC(=O)c2cccs2)cc1 | 52* | -3 | . | 5 | 36 | 13
O=C(Nc1ccc(N2CCCCC2)c(Cl)c1)c1cccnc1 | 75* | 7 | . | 11 | 38 | -2
O=C(O)c1ccccc1COc1ccccc1Cl | -11 | 3 | . | 1 | -13 | 4
O=C(Nc1ccc(N2CCCCC2)cc1)c1cncc(Br)c1 | 8 | -7 | 21 | -4 | 78* | -6
Cc1cn(S(=O)(=O)c2ccc(Br)c3ccccc23)cn1 | -17 | 4 | -16 | 5 | -2 | 40*
Cc1ccc(-c2cnc(-c3ccncc3)o2)cc1 | 65* | 11 | 26 | 13 | 58* | 0
